A selection: hits, their analogues and other compounds. The true share with any hit is near 4.6%.
OX1R antag-1 – antagonists of human orexin 1 receptor (OX1R); inhibition, % at 6.6 µM; hit rate 1.8% among 330,000; OX1R-expressing cells, FRET antagonist read-out; O43613; in the data active = inhibition mostly above about 38%, no sharp cut-off; inactive = mostly below about 40%;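 note: 0% = agonist challenge alone and 100% = reference antagonist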
Target sequence (O43613 whole entry, looked up): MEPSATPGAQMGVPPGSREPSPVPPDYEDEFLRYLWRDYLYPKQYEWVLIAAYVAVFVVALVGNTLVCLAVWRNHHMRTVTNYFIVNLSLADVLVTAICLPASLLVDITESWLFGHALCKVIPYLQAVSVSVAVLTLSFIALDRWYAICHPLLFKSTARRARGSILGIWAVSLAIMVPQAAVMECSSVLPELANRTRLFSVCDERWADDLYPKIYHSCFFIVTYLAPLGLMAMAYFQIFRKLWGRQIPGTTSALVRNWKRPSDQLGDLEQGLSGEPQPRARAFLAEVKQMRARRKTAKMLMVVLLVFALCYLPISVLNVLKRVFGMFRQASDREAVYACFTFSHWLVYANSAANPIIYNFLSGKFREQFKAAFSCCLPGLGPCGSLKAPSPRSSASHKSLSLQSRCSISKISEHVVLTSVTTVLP
CHO parental Ca – counter-screen: ATP calcium response change in parental CHO cells | parental CHO-K1, ATP-induced calcium, Fluo-8 fluorescence | inhibition, % at 5.6 µM | hit rate 0.63% among 330,000 | AID 463079;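 active = inhibition above that plate's mean sample inhibition plus 3 SD, cut at about 26% in these data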;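 note: 0% = ATP-challenged DMSO wells and 100% = DMSO wells without ATP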
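Material: parental CHO cells / Compound: single nominal dose of 5.6 µM per compound / Signal: Fluo-8 fluorescence / Replicates: singlicate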
TAAR1 antagonist – antagonists of human TAAR1 | CHO RD-HGA16 TAAR1, Fluo-8 calcium fluorescence, antagonist | inhibition, % at 3 µM | hit rate 1.5% among 360,000;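 active = inhibition above a per-plate cutoff, the mean inhibition of test compounds on that plate plus 3 SD, cut at about 49% in these data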;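 note: 0% = DMSO plus EC80 beta-PEA response and 100% = DMSO alone without agonist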
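Test system: CHO RD-HGA16 cells bearing hTAAR1 | Reagent: β-PEA, EC80 | Compound dosing: 3 µM, single point | Schedule: Dye loading 75 min at 37 °C, then 30 min room temperature | Signal: Calcium fluorescence with Fluo-8 | Evaluation: Percent inhibition of PEA-evoked calcium signal, max/basal emission ratio | Control set: DMSO-only wells and EC80 β-PEA-stimulated wells | Repeats: Singlicate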
TAAR1 agonist – human TAAR1 agonism | Q96RJ0 | CHO RD-HGA16 TAAR1, Fluo-8 calcium fluorescence; vehicle wells 0%, saturating PEA agonist 100% | activation, % at 3 µM | hit rate 0.99% among 360,000 | AID 624467;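 active = activation above the mean activation of all test compounds in the run plus 3 SD, cut at about 38% in these data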
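Test system: RD-HGA16 (CHO) cells co-expressing Gα16 and hTAAR1 / Benchmarks: DMSO vehicle as 0%, PEA at EC100 as 100% / Repeats: no replicates (n 1) / Measure: % activation from peak over basal fluorescence ratio, DMSO-to-PEA scaled / Timing: 17-24 h plating, Fluo-8 75 min 37 °C, 30 min RT / Technique: kinetic Fluo-8 calcium fluorescence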
GPR7 antagonist – human neuropeptides B/W receptor 1 antagonism | GPR7-expressing cells, fluorescence antagonist assay | hit rate 1.1% among 290,000 | inhibition, % at 4.4 µM; in the data active = inhibition above about 16%, passing the limit was not always enough;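 note: cells stimulated with the agonist NPW; 0% = agonist with vehicle and 100% = vehicle without agonist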
OX1R antag-2 – human HCRTR1 antagonism; O43613; CHO/OX1R cells, Fluo-8 calcium fluorescence, orexin A; inhibition, % at 5 µM; hit rate 0.43% among 330,000; AID 434989;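 active = inhibition above its plate's threshold, mean inhibition of all tested compounds on the plate plus 3 SD, cut at about 37% in these data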;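 note: 0% = orexin A challenge wells and 100% = SB-334867-A antagonist wells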
GPR7 antag conf – confirmation of human GPR7 antagonists | shares compounds with GPR7 antagonist | GPR7-expressing cells, calcium fluorescence antagonist mode | inhibition, % at 4.4 µM | hit rate 52% among 2,400 | AID 1952; in the data active = inhibition above about 24%;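 note: stimulated with the GPR7 agonist NPW; 0% = agonist plus vehicle and 100% = vehicle alone without agonist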
MCHR1 antagonist – counter-screen for GPR7 antagonists: antagonists of human MCHR1; shares compounds with GPR7 antagonist; MCHR1-expressing cells, fluorescence antagonist assay; inhibition, % at 4.4 µM; hit rate 62% among 2,400; in the data active = inhibition above about 22%;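 note: 0% = vehicle with agonist and 100% = vehicle without agonist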
Active calls of the source: *; x = not tested or not shown.

SMILES	OX1R antag-1	CHO parental Ca	TAAR1 antagonist	TAAR1 agonist	GPR7 antagonist	OX1R antag-2	GPR7 antag conf	MCHR1 antagonist
CCCS(=O)(=O)NC(=O)C1(C)CCN(C(=O)c2cc(-c3cccs3)oc2C)C1 (configuration not stated)	x	x	-8	1	x	x	x	x
c1ccc2c(-c3ccncc3)c[nH]c2c1	21	-3	-4	17	23*	12	-18	12
Cc1[nH]nc2c(=S)[nH]c(=O)[nH]c12	x	x	-10	1	x	x	x	x
CC(=O)c1ccc(N2CCN(C(=S)Nc3cc(C)ccc3C)CC2)cc1	-2	-4	-2	7	-4	-6	x	x
O=C(NC1CCCCC1)c1cc(-c2ccc(F)cc2)on1	12	-7	4	0	8	-11	x	x
O=C(Nc1cccc(S(=O)(=O)N2CCCCC2)c1)c1ccc2c(=O)n3c(nc2c1)CCCCC3	20	-3	61*	10	28*	-20	15	77*
CN1OC[C@@H]2CN(C(=O)C(C)(C)C)[C@H](c3ccc(-c4cccnc4)cc3)C[C@@H]21	x	x	-18	1	x	x	x	x
CCOc1cc(/C=C2/COc3ccccc3C2=O)ccc1OCC(=O)N(C)C	x	x	-2	1	24*	x	5	21*
CN(C)c1cc(Nc2cccc(O)c2)c([N+](=O)[O-])c2nonc12	64	3	-11	1	-8	-20	x	x
Nc1ccn([C@@H]2O[C@H](C(=O)N[C@H](Cc3ccccc3)C(=O)N3CCN(C(=O)N4CCOCC4)CC3)[C@@H](O)[C@H]2O)c(=O)n1	x	x	-2	0	x	x	x	x
COC(=O)[C@@H](NC(=O)c1ccc2c(c1)S(=O)(=O)c1ccccc1C2=O)C(C)C	73*	-8	15	2	22*	-41	-3	6
Cc1cc(C)n2nc(CC#N)c(C#N)c2n1	27	4	5	0	1	8	x	x
Cn1c(O)c(C2=c3ccccc3=NC2=O)sc1=Nc1ccc(Cl)cc1	9	-17	-18	4	1	-27	x	x
Clc1ccc(CN2C3=NCCCN3c3ccccc32)cc1Cl	22	-32	3	5	24*	-29	26*	27*
OCC1(CCc2ccccc2)CCN(Cc2cc(Cl)ccc2O)CC1	20	-1	-5	17	8	-8	x	x
O=C(COC(=O)c1cc(S(=O)(=O)N2CCOCC2)cs1)c1ccccc1	7	-11	7	6	25*	-16	9	11
O=C(OCC(=O)N1CCN(c2ccccc2)CC1)c1ccc(O)cc1O	19	2	-28	4	26*	4	15	6
O=C(Nc1ccc(Cl)cc1)C1CC(=O)n2c(nc3ccccc32)N1 (configuration not stated)	19	-3	x	x	23*	10	-9	2
CCCCCNC(=O)C(c1cc2ccccc2o1)n1c(=O)c(-c2cc3ccccc3[nH]2)nc2ccccc21 (configuration not stated)	x	x	4	1	x	x	x	x
CCN1/C(=C\c2ccc3cc(C)ccc3[n+]2CC)Sc2cc(C)c(C)cc21	x	x	13	16	9	x	x	x
CC(=O)c1ccc(N2CCN(c3ncccn3)CC2)c([N+](=O)[O-])c1	30	10	8	0	35*	3	13	18
O=C1C=C(c2ccc3c(c2)OCO3)C[C@@H](c2ccc(F)cc2)C1	7	-3	-9	9	x	-3	x	x
O=C(NCCSc1c[nH]c2ccccc12)c1c(F)cccc1F	1	-5	29	3	23*	-10	33*	33*
Cc1cc(C)c(C2=NOC3c4ccccc4OCC23)c(C)c1 (configuration not stated)	x	x	-11	1	x	x	x	x
CCN(CC)c1ccc(S(=O)(=O)N2CCOCC2)cc1NC(=O)CNCc1ccccc1	9	-10	-3	1	24*	-1	31*	29*
SMILES	OX1R antag-1	CHO parental Ca	TAAR1 antagonist	TAAR1 agonist	GPR7 antagonist	OX1R antag-2	GPR7 antag conf	MCHR1 antagonist
N#CC(=C1C=CC(=NO)C(Cl)=C1)c1ccccc1	x	x	16	-1	x	x	x	x
CCOc1ccccc1NC(=O)c1ccc(OCC)c([N+](=O)[O-])c1	22	-18	9	10	-3	8	x	x
CCCCNCCCOc1cccc(Cl)c1Cl	16	-9	-13	38*	35*	-13	14	11
CCN(c1ccccc1)S(=O)(=O)c1cc(C(=O)Nc2cccc(Cl)c2)ccc1F	21	12	32	7	26*	-2	9	51*
C/C(=N/NC(=O)CCc1ccccc1)c1ccc2c(c1)OCO2	x	x	-19	0	26*	x	2	-3
O=C(NCc1ccccc1)c1c(Cl)nc(Cl)c(Cl)c1Cl	11	1	9	-3	76*	7	87*	45*
Cc1cc(Cl)ccc1OCC(=O)N1CCN(c2ncccn2)CC1	15	-17	18	2	24*	-21	-6	3
CS(=O)(=O)N(Cc1ccccc1)c1ccc(C(=O)N2CCN(c3cccc(Cl)c3)CC2)cc1	-1	6	x	x	24*	11	36*	70*
CCCOc1ccc(-c2csc(N)n2)cc1[N+](=O)[O-]	24	-7	0	3	27*	-16	13	26*
CCN(C(=O)c1cc2c(s1)-c1ccccc1OC2)c1cc(OC)ccc1OC	14	35*	-9	0	31*	-8	50*	56*
O=C(CN1C(=O)C2C3CC(C(Br)C3Br)C2C1=O)N1CCN(Cc2ccccc2)CC1 (configuration not stated)	10	-4	-12	3	29*	-11	41*	14
COC(=O)C1=C(C)N(Cc2ccccc2C(F)(F)F)C(=NCC2CC2)NC1c1ccc(F)cc1 (configuration not stated)	x	x	-1	18	x	x	x	x
